In brackets after ≈: the same amount, converted by molar mass.

Assay type in all cases: functional
Test [1] deals with Candida albicans. Nature of the test: Antimicrobial activity against multidrug-resistant Candida albicans isolates after 24 to 48 hrs. Put shortly: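 Yeast broth microdilution following CLSI M27-A, with Sabouraud dextrose medium noted for antifungal assays. Fresh cultures at McFarland 0.5 (10^6 cfu/ml) were diluted to 10^4 cfu/ml and inoculated into twofold compound dilutions. Trays were incubated at 35 °C in a humid chamber and read at 48 h, in triplicate. MIC was the lowest concentration giving complete macroscopic growth inhibition.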

For another test, the system named is Pseudomonas aeruginosa. Nature of the test: Antimicrobial activity against Pseudomonas aeruginosa ATCC […] after 24 hrs. Put shortly:
(§1)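 MIC by twofold serial dilution in Mueller-Hinton broth (MHB); MHB also used to dilute the bacterial suspension. Wells held 10^3 cfu/ml bacteria after inoculation. Controls: 80% DMSO, 20% EtOH, methanol, DMSO, PBS, organism alone and medium alone. Triplicate in each run. MIC taken as the lowest concentration completely inhibiting macroscopic growth.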

The subject of test [2] is Escherichia coli. Nature of the test: Antimicrobial activity against Escherichia coli ATCC 25922 after 24 hrs. Conditions: ATCC 25922, 24 h. Put shortly:
as §1

The subject of test [3] is Klebsiella pneumoniae. Nature of the test: Antimicrobial activity against multidrug-resistant Klebsiella pneumoniae after 24 hrs. Put shortly: (§2)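 Twofold serial broth dilution in Mueller-Hinton broth. MHB was used both to dilute the bacterial suspension and for the twofold compound dilutions, giving 10^3 cfu/ml bacteria per well after inoculation. Solvent, medium and organism-only wells served as controls. Each organism was run in triplicate.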

Test [4] concerns Bacillus subtilis. Put plainly: Antimicrobial activity against ceftriazone-resistant Bacillus subtilis after 24 hrs. Put shortly:
as §2

The subject of test [5] is Staphylococcus aureus. Put plainly: Antimicrobial activity against multidrug-resistant Staphylococcus aureus after 24 hrs. Put shortly:
as §2

Test [6] relates to Staphylococcus aureus. Put plainly: Antimicrobial activity against Staphylococcus aureus ATCC 25923 after 24 hrs. The note with it: ATCC 25923, 24 h. Put shortly:
as §2

In test [7] the test system is Candida albicans. Nature of the test: Antimicrobial activity against Candida albicans ATCC 10231 after 24 to 48 hrs. Put shortly: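 Twofold serial dilution following CLSI M27-A. Yeast suspension made at 10^4 cfu/ml by diluting a fresh culture at McFarland 0.5 (10^6 cfu/ml). Inoculated into the diluted compound, incubated at 35 °C in a humid chamber, read after 48 h. Triplicate in each run. MIC is the lowest concentration completely inhibiting macroscopic growth.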

The test system of test [8] is Escherichia coli. Put plainly: Antimicrobial activity against multidrug-resistant Escherichia coli after 24 hrs. Put shortly:
as §2

In test [9] the test system is Klebsiella pneumoniae. Put plainly: Antimicrobial activity against Klebsiella pneumoniae RSHM 574 after 24 hrs. Conditions: RSHM 574, 24 h. Put shortly:
as §1

Test [10] has as its system Bacillus subtilis. Nature of the test: Antimicrobial activity against Bacillus subtilis ATCC 6633 after 24 hrs. The note with it: for MIC: Bacillus subtilis, ATCC 6633, 24 h. Put shortly:
as §1

For the compound `O=[N+]([O-])c1ccc2nc(Cc3ccc(F)cc3)oc2c1`, the minimal inhibitory concentration (MIC) (as a rule, the least concentration at which growth counts as inhibited) against Candida albicans [1] was 50 µg/mL (≈ 184 µM); in the test with Pseudomonas aeruginosa, 50 µg/mL (≈ 184 µM); in the test with Escherichia coli [2] it was 50 µg/mL (≈ 184 µM); against Klebsiella pneumoniae [3], 100 µg/mL (≈ 367 µM); against Bacillus subtilis [4] it was 100 µg/mL (≈ 367 µM); in the test with Staphylococcus aureus [5], 100 µg/mL (≈ 367 µM). In addition, the MIC in the test on Staphylococcus aureus [6] is 100 µg/mL (≈ 367 µM); against Candida albicans [7], 100 µg/mL (≈ 367 µM); against Escherichia coli [8], 50 µg/mL (≈ 184 µM); in the test with Klebsiella pneumoniae [9] it was 50 µg/mL (≈ 184 µM); against Bacillus subtilis [10], 12.5 µg/mL (≈ 45.9 µM). In addition, in the test with Bacillus subtilis [10], the “log(1/C)” value was 4.338.
On to `O=[N+]([O-])c1ccc2nc(Cc3ccc(Cl)cc3)oc2c1`, for which the MIC against Candida albicans [1] is 50 µg/mL (≈ 173 µM); in the test with Pseudomonas aeruginosa it was 25 µg/mL (≈ 86.6 µM); in the test on Escherichia coli [2] it was 50 µg/mL (≈ 173 µM); with Klebsiella pneumoniae [3], 100 µg/mL (≈ 346 µM); in the test on Bacillus subtilis [4], 25 µg/mL (≈ 86.6 µM); against Staphylococcus aureus [5] it was 100 µg/mL (≈ 346 µM). Moreover, the MIC against Staphylococcus aureus [6] was 200 µg/mL (≈ 693 µM); with Candida albicans [7], 100 µg/mL (≈ 346 µM); against Escherichia coli [8], 100 µg/mL (≈ 346 µM); against Klebsiella pneumoniae [9], 50 µg/mL (≈ 173 µM); against Bacillus subtilis [10], 12.5 µg/mL (≈ 43.3 µM). Also, the “log(1/C)” value in the test on Bacillus subtilis [10] was 4.364.
`CCc1ccc(-c2nc3cc(N)ccc3o2)cc1`: the minimal inhibitory concentration (MIC) with Candida albicans [1] came to 50 µg/mL (≈ 210 µM); in the test on Pseudomonas aeruginosa it was 50 µg/mL (≈ 210 µM); with Escherichia coli [2], 50 µg/mL (≈ 210 µM); in the test on Klebsiella pneumoniae [3], 100 µg/mL (≈ 420 µM); in the test on Bacillus subtilis [4], 50 µg/mL (≈ 210 µM); in the test with Staphylococcus aureus [5], 100 µg/mL (≈ 420 µM). For the same compound, the MIC in the test with Staphylococcus aureus [6] worked out at 25 µg/mL (≈ 105 µM); with Candida albicans [7], 50 µg/mL (≈ 210 µM); with Escherichia coli [8], 100 µg/mL (≈ 420 µM); against Klebsiella pneumoniae [9], 50 µg/mL (≈ 210 µM); against Bacillus subtilis [10] it was 12.5 µg/mL (≈ 52.5 µM). Also, the “log(1/C)” value in the test with Bacillus subtilis [10] is 4.28.

Source of the values: ChEMBL document CHEMBL1138547, “Synthesis, biological evaluation and 2D-QSAR analysis of benzoxazoles as antimicrobial agents” (2009).
